CSN deneddyl inh: inhibitors of human CSN-mediated cullin deneddylation; Q92905; Purified CSN, SCF-Nedd8-OG deneddylation, fluorescence polarization; inhibition, % at 12.5 µM; hit rate 0.38% among 360,000; AID 651999;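 active means pattern-corrected inhibition above about 35%, with an unprinted fluorescence ratio check between 0.5 and 1.5, limit read from the data, passing the limit was not always enough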
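Assay system: HEK293T-derived human Csn5 enzyme; quantity: 0.24 nM enzyme; medium: Tris/NaCl/DTT buffer, pH 7.5; also added: substrate SCFSkp2-Nedd8OG, 10 nM; doses: 12.5 µM compound; schedule: 90 min reaction at room temperature; signal: FP; read-out: % inhibition of substrate cleavage by Csn5; benchmarks: substrate-only high control, full reaction low control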
PREPL inh: human PREPL enzyme inhibition. Q4J6C6. recombinant PREPL, fluorescence polarization activity-based probe. inhibition, % at 5.96 µM. hit rate 0.68% among 320,000. AID 2751; in the data active means inhibition above about 43%
Rpn11 inh: inhibitors of human proteasome Rpn11. human 26S proteasome, Ub4-pepOG fluorescence polarization; 20S core pre-blocked with epoxomicin. inhibition, % at 20 µM. hit rate 0.59% among 360,000. AID 588493;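 active means inhibition at 20 µM, scaled to each plate's controls, above about 33%, limit read from the data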
Target sequence (O00487 whole entry, looked up): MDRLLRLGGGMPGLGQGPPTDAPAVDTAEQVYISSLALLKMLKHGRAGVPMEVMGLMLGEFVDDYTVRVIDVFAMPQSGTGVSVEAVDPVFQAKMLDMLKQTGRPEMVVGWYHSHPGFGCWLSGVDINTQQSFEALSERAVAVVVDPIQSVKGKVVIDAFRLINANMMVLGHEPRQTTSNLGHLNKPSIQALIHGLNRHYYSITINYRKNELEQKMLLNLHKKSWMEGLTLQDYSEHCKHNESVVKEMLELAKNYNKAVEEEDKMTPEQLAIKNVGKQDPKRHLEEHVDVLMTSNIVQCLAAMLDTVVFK
Neddyl block: cullin neddylation inhibition | hit rate 0.58% among 360,000 | P61081+Q13564 | inhibition, % at 25 µM | TR-FRET cullin neddylation, biochemical; in the data active means inhibition above about 36%
TbMetRS inhib: blocks T. brucei methionyl-tRNA synthetase activity; purified T. brucei MetRS, ATP depletion, Kinase-Glo luminescence; inhibition, % at 11.9 µM; hit rate 0.4% among 360,000; AID 624268;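 active means inhibition above a per-plate cutoff of the control wells' mean inhibition plus 3 SD, cut at about 5.5% in these data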
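Material: parasite MetRS enzyme / Replication: singlicate, one well per compound / Signal: luminescence of leftover ATP / Schedule: 2 h aminoacylation at 25 °C after 15 min preincubation / Medium: HEPES-MgCl2-KCl buffer plus DTT, spermine, BSA, pyrophosphatase / Doses: 11.9 µM single point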
HNF4A DNA FP: change in binding of human HNF4 alpha to DNA; hit rate 0.3% among 360,000; activity change, % at 10 µM; P41235; HNF4a-FITC DNA binding, fluorescence polarization, 1 h; in the data active means activity change above about 30%, passing the limit was not always enough
Rpn11 inh conf: confirmation of human proteasome Rpn11 inhibitors. hit rate 29% among 1,900. inhibition, % at 20 µM. AID 602318. shares compounds with Rpn11 inh. purified human 26S proteasome, Ub4-pepOG fluorescence polarization; proteasome pretreated with epoxomicin
MMP-2 inh: blocks human MMP-2, flagging nonselective RPN11 hits; AID 602330; hit rate 4% among 1,900; recombinant MMP-2, FRET peptide cleavage fluorescence; inhibition, % at 20 µM; shares compounds with Rpn11 inh;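 further: human MMP-2 activated beforehand with APMA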
Thrombin FP: blocks bovine thrombin, flagging nonselective RPN11 hits; shares compounds with Rpn11 inh; bovine thrombin cleavage of Ub4-pepOG, fluorescence polarization; inhibition, % at 20 µM; hit rate 13% among 1,900; AID 602333;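 active means mean inhibition at least 40% at 20 µM, or signal 3 deviations below plate average, so some actives read negative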
Of the large screens only hits and unclear results are named; the others gave an inactive call (follow-up assays come after a bar, where shown). Only some compounds are listed: those with a hit (about 2.4% of all), similar ones and a draw of the others. Unless noted, no stated cut-off is given here; in the data, active means inhibition above about 40%; inactive means the rest.

CCOc1ccc(-n2c(=S)sc3c(=O)n(-c4ccc(F)cc4)c(SCC(=O)O)nc32)cc1	none
CC(C)CCOc1ccc(/C=N/N2C(=O)CSC2=S)cc1	Rpn11 inh 39 | Rpn11 inh conf inactive | MMP-2 inh inactive | Thrombin FP inactive
CSc1nc(-c2ccco2)cc(C(F)(F)F)c1C#N	Rpn11 inh 134 | Rpn11 inh conf inactive | MMP-2 inh inactive | Thrombin FP inactive
COc1ccccc1NC(=O)C1=C(C)NC(=O)NC1c1ccccc1[N+](=O)[O-] (stereo unspecified)	Rpn11 inh 52 | Rpn11 inh conf inactive | MMP-2 inh inactive | Thrombin FP inactive
CC(C)C/C=C1\CCc2c([nH]c3ccccc23)C1=O	none
Cn1c(=O)c2c(nc(Oc3ccc4c(c3)OCO4)n2Cc2ccc(F)cc2)n(C)c1=O	Rpn11 inh active | Rpn11 inh conf inactive | MMP-2 inh inactive | Thrombin FP inactive
Oc1ccc(C=NN=C2c3ccccc3-c3ccccc32)c(O)c1	Rpn11 inh 74 (no result: PREPL inh) | Rpn11 inh conf 58 | MMP-2 inh inactive | Thrombin FP 49
CCOc1ccc(S(=O)(=O)n2ccnc2C)cc1	none (no result: CSN deneddyl inh, Rpn11 inh, Neddyl block, TbMetRS inhib, HNF4A DNA FP)
COc1ccc(N2CCN(C(=O)c3oc4ccccc4c3NC(=O)CCc3cc(OC)no3)CC2)cc1	none
N#CCSc1nc2cc(C(=O)N3CCC(C(N)=O)CC3)ccc2c2nc3ccccc3n12	Rpn11 inh 34 | Rpn11 inh conf inactive | MMP-2 inh inactive | Thrombin FP inactive
O=C(Nc1ccc(N2CCCC2)cc1)c1cccc(Cl)c1Cl	Rpn11 inh 52 | Rpn11 inh conf inactive | MMP-2 inh inactive | Thrombin FP inactive
COC(=O)c1ccc2c(c1)NC(=O)C(N(CC(C)C)CC(C)C)S2 (stereo unspecified)	Rpn11 inh 48, HNF4A DNA FP 47 | Rpn11 inh conf inactive | MMP-2 inh inactive | Thrombin FP inactive
O=C(CNS(=O)(=O)c1cccc(Br)c1)NCC1CCCCC1	none
Cc1nnc(-c2ccco2)c2cn(-c3cccc(Br)c3)nc12	Rpn11 inh 45.9 | Rpn11 inh conf inactive | MMP-2 inh inactive | Thrombin FP inactive
CCc1ccc(NC(=O)CS(=O)CC(=O)Nc2ccc(N3CCOCC3)cc2)cc1 (stereo unspecified)	Rpn11 inh 52 | Rpn11 inh conf inactive | MMP-2 inh inactive | Thrombin FP inactive
CN1/C(=C\C(=S)NC(=O)c2ccccc2Cl)C(C)(C)c2ccccc21	Rpn11 inh 86, HNF4A DNA FP 68 | Rpn11 inh conf inactive | MMP-2 inh 42 | Thrombin FP inactive
Nc1ncnc(N)c1NC(=O)c1ccc(OCc2ccccc2)cc1	none (no result: PREPL inh)
Cc1cc(NC(=O)Nc2cccc(C(F)(F)F)c2)no1	none
C#CCOCCOCCOCCNc1nc(N2CCN(C(=O)[C@H](Cc3ccc(O)cc3)n3cc([C@@H](N)CC(C)C)nn3)CC2)nc(N2CCN(C(=O)[C@H](Cc3ccc(O)cc3)n3cc([C@@H](N)CC(C)C)nn3)CC2)n1	none (no result: CSN deneddyl inh, Rpn11 inh, Neddyl block, TbMetRS inhib, HNF4A DNA FP)
COc1ccc(N2CCN(C(=O)COC(=O)c3ccccc3OCc3ccc(F)cc3)CC2)cc1	none
O=C(NCc1ccco1)C1CCCCN1S(=O)(=O)c1ccc(F)cc1 (stereo unspecified)	Rpn11 inh active | Rpn11 inh conf inactive | MMP-2 inh inactive | Thrombin FP inactive
O=C(N/N=C/c1ccc(Cl)cc1Cl)c1ccc2nc[nH]c2c1	Rpn11 inh 62 | Rpn11 inh conf 63 | MMP-2 inh inactive | Thrombin FP inactive
Cc1nnc(C)c2c(C)n(C(c3ccccc3)c3ccccc3)c(C)c12	Rpn11 inh 43 | Rpn11 inh conf inactive | MMP-2 inh inactive | Thrombin FP inactive

Assay outcomes deposited in PubChem BioAssay by several laboratories.
